In ChEMBL document CHEMBL5143728, “Next-Generation Diprovocims with Potent Human and Murine TLR1/TLR2 Agonist Activity That Activate the Innate and Adaptive Immune Response” (J Med Chem, 2022):
Active and inactive are the calls of the source. The calls are words filed in the database; no cut-off is given here.

Legend:
Peritoneal macrophage [1] = assay: Stimulation of TNF alpha release in TLR4- deficient mutant C3H/HeJ mouse peritoneal macrophage at 500 nM; assay type: functional, cell-based
Outline: (§1)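 Peritoneal macrophages from Tlr4-WT C3H/HeOuJ mice or Tlr4 P712H-mutant C3H/HeJ mice, stimulated with agonist at 500 nM. Released TNF-α measured. LPS run as positive control.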

Mus musculus [2] = assay: Immuno-adjuvant activity in C57BL/6J mouse assessed as increase in level of OVA specific Goat Anti-Mouse IgG2b-HRP antibody at 10 mg/kg, IM co-treated with ovalbumin at 5 mg/kg incubated for 1 hrs measured on day 14 by ELISA; assay type: functional, organism-based
Outline: (§2)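 Female 8-week C57BL/6J mice (ca. 20 g) given i.m. 200 μg (10 mg/kg) agonist mixed with 100 μg OVA (5 mg/kg, low endotoxin) in DMSO:Tween 80:saline 1:1:8 on day 0. Controls received vehicle or OVA alone; 5–8 mice/group. Serum OVA-specific IgG, IgG1 and IgG2b measured by ELISA on day 14. Mean ± SD; one-way ANOVA with Tukey test.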

Mus musculus [3] = assay: Immuno-adjuvant activity in C57BL/6J mouse assessed as increase in level of OVA specific Goat Anti-Mouse IgG1-HRP antibody at 10 mg/kg, IM co-treated with ovalbumin at 5 mg/kg incubated for 1 hrs measured on day 14 by ELISA; assay type: functional, organism-based; outline: as §2
Mus musculus [4] = assay: Immuno-adjuvant activity in C57BL/6J mouse assessed as increase in level of OVA specific Goat Anti-Mouse IgG-HRP antibody at 10 mg/kg, IM co-treated with ovalbumin at 5 mg/kg incubated for 1 hrs measured on day 14 by ELISA; assay type: functional, organism-based; outline: as §2
Splenocyte = assay: In vivo cytotoxicity against C57BL/6 mouse-derived splenocytes loaded with SIINFEKL peptide allografted in immunized C57BL/6J mouse at 10 mg/kg, IM on day 0 and day 28 followed by spleenocytes injection on day 7 and day 35 and measured on day 9 and 37 by flow cytometry; assay type: functional, organism-based
Peritoneal macrophage [5] = assay: Stimulation of TNF alpha release in TLR4-sufficient wild type C3H/HeOuJ mouse peritoneal macrophage at 500 nM; assay type: functional, cell-based; outline: as §1
Toll-like receptor 1/2 [6] = biological target: T1, Toll-like receptor 1/2 (Homo sapiens, UniProt O60603+Q15399); assay: Agonist activity at TLR1/TLR2 in human THP-1 derived macrophages assessed as stimulation of TNF alpha release measured for 4 hrs by ELISA based assay relative to diprovocim-1; assay type: cell-based; parameters: Activity: concentration or dose not given beside the values; settings: filed as agonist
Outline: (§3)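 THP-1 cells differentiated with 100 nM PMA in RPMI/10% FBS for 24 h, washed, then rested 24 h in fresh medium. Seeded at 0.5 × 10⁵ cells/well and exposed to graded compound concentrations for 4 h, with final DMSO held at 0.1%. LPS served as positive control and DMSO as negative control. Supernatant human TNF-α was read by ELISA. EC50 from duplicate means.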

[7] = biological target: Toll-like receptor 1/2 (Mus musculus) (UniProt Q9QUN7+Q9EPQ1); assay: Agonist activity at TLR1/TLR2 in wild type C57BL/6J mouse macrophages assessed as stimulation of TNF alpha release measured for 4 hrs by ELISA based assay relative to diprovocim-1; assay type: cell-based; parameters: Activity: concentration or dose not given beside the values; settings: Macrophage, filed as agonist
Outline: (§4)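 Thioglycolate-elicited peritoneal macrophages from wild type C57BL/6J mice, harvested by PBS lavage 4 d after i.p. 4% thioglycolate. Cultured in DMEM/10% FBS at 37 °C, 5% CO2, seeded at 1 × 10⁵ cells/well and exposed to graded compound concentrations for 4 h, with final DMSO ≤0.5% held constant. LPS served as positive control. Supernatant mouse TNF-α was read by ELISA. EC50 from duplicate means.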

Toll-like receptor 1/2 [8] = biological target: Toll-like receptor 1/2 (Mus musculus, UniProt Q9EPQ1+Q9QUN7); assay: Agonist activity at TLR1/TLR2 in wild type C57BL/6J mouse macrophages assessed as stimulation of TNF alpha release measured for 4 hrs by ELISA based assay; assay type: cell-based, Macrophage; outline: as §4
Toll-like receptor 1/2 [9] = biological target: T1, Toll-like receptor 1/2; assay: Agonist activity at TLR1/TLR2 in human THP-1 derived macrophages assessed as stimulation of TNF alpha release measured for 4 hrs by ELISA based assay; assay type: cell-based; outline: as §3

T1 sequence (O60603 whole entry): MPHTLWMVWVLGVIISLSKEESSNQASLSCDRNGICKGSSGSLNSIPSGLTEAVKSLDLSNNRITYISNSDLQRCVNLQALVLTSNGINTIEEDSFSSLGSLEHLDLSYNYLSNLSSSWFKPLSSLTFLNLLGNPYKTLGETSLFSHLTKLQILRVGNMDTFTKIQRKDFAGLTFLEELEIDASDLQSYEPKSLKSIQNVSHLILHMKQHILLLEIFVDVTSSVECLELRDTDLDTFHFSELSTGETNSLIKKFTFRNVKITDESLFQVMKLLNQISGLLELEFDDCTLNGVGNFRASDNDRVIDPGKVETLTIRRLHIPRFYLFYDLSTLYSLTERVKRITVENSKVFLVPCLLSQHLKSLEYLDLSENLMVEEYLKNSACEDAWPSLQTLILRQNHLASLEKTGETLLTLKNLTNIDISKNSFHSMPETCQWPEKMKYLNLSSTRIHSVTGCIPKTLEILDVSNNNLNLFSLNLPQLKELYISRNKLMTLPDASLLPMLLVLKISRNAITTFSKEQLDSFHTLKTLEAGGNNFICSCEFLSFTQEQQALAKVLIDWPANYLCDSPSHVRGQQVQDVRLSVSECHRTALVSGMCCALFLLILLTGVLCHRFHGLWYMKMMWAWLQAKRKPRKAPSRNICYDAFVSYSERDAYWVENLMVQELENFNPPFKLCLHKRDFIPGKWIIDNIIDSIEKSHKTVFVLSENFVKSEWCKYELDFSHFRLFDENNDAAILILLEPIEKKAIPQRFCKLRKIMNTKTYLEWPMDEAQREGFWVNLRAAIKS
T1 sequence (Q15399 whole entry): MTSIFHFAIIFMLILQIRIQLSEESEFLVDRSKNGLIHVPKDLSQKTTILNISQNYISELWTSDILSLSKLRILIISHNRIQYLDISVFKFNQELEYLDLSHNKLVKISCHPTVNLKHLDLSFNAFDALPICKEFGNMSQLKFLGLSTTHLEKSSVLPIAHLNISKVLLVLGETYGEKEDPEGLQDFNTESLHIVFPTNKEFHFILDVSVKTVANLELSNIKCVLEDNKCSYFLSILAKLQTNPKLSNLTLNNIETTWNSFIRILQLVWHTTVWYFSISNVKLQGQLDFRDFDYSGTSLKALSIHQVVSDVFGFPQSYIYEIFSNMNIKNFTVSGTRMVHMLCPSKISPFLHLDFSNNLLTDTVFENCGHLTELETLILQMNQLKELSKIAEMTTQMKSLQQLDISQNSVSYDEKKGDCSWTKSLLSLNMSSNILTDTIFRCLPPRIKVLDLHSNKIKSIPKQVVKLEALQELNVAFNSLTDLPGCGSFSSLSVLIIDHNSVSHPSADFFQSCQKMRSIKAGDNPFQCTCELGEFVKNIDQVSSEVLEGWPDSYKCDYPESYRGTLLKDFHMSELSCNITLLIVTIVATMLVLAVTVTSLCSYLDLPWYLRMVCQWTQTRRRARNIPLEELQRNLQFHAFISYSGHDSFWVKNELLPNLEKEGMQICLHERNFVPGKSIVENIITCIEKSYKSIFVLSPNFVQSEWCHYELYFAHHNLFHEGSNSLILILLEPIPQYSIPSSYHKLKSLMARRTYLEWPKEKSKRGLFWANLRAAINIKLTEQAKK
Chain of Toll-like receptor 1/2 (Mus musculus, UniProt Q9EPQ1+Q9QUN7) (Q9QUN7 whole entry): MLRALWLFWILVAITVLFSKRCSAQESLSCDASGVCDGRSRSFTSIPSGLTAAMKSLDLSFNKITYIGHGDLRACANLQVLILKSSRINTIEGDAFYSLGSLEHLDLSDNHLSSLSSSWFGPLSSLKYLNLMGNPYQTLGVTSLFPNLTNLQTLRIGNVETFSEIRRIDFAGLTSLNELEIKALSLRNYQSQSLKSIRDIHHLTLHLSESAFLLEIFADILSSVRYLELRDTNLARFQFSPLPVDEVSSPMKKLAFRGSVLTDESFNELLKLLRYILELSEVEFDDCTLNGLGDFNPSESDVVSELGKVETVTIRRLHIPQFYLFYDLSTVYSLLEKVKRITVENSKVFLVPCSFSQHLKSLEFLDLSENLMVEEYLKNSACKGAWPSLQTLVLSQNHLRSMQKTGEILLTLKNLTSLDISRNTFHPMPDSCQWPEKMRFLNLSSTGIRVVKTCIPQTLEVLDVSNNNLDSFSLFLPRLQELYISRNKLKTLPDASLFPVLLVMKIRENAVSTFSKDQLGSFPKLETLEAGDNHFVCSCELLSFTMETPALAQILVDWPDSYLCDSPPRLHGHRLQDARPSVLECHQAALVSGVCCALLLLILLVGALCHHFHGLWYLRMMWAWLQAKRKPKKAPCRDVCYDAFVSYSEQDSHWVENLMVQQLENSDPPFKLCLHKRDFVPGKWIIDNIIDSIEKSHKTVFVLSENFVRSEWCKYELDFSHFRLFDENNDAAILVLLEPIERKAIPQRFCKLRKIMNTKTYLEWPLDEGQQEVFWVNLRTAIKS
Chain of Toll-like receptor 1/2 (Mus musculus, UniProt Q9EPQ1+Q9QUN7) (Q9EPQ1 whole entry): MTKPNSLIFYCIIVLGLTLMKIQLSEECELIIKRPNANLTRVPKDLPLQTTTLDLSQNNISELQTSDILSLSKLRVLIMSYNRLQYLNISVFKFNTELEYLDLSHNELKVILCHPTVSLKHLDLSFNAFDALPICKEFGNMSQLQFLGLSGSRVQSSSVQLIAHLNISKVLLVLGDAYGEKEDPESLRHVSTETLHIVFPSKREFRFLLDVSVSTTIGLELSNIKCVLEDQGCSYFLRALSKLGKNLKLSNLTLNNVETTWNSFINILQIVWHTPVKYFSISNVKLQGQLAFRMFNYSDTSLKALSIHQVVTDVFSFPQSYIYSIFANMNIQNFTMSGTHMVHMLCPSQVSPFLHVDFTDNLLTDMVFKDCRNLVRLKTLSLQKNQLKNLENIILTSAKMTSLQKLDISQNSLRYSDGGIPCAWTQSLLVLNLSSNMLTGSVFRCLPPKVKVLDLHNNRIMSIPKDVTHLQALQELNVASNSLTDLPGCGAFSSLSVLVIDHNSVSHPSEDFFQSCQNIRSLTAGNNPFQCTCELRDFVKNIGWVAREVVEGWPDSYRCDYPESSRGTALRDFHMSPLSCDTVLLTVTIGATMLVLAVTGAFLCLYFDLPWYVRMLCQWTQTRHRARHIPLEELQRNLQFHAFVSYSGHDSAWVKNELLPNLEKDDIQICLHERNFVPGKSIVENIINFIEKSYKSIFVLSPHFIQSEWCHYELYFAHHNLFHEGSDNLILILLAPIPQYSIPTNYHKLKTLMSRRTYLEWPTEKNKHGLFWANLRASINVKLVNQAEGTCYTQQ

Structure (SMILES)	Activity (Peritoneal macrophage [1])	Activity (Mus musculus [2])	Activity (Mus musculus [3])	Activity (Mus musculus [4])	Activity (Splenocyte)	Activity (Peritoneal macrophage [5])	Activity (Toll-like receptor 1/2 [6]) [%]	Activity [7] [%]	EC50 (Toll-like receptor 1/2 [8]) [nM]	EC50 (Toll-like receptor 1/2 [9]) [nM]
O=C(N[C@H]1C[C@@H]1c1ccccc1)[C@@H]1CN(C(=O)c2ccc(C(=O)N3C[C@@H](C(=O)N[C@H]4C[C@@H]4c4ccccc4)[C@H](C(=O)N[C@H]4C[C@@H]4c4ccccc4)C3)cc2)C[C@H]1C(=O)N[C@H]1C[C@@H]1c1ccccc1	Active	Active	Active	Active	Active	Active	–	–	–	–
CC(C)(C)OC(=O)NCC(=O)OCCCCCCCCCCCCNC(=O)[C@@H]1CN(C(=O)c2ccc(C(=O)N3C[C@@H](C(=O)N[C@H]4C[C@@H]4c4ccccc4)[C@H](C(=O)N[C@H]4C[C@@H]4c4ccccc4)C3)cc2)C[C@H]1C(=O)N[C@H]1C[C@@H]1c1ccccc1	–	Active	Active	Active	Active	–	100	550	0.75	0.14
